ChEMBL document CHEMBL3102726, “Synthesis of tricyclic fused coumarin sulfonates and their inhibitory effects on LPS-induced nitric oxide and PGE2 productions in RAW 264.7 macrophages” (Bioorg Med Chem Lett, 2014)
Calls of active or inactive are those of the source. The calls are words filed in the database; no cut-off is given here.

How the values were obtained:
RAW264.7 [1] = assay: Antiinflammatory activity against mouse RAW264.7 cells assessed as inhibition of LPS-induced PGE2 production at 3 uM administered 1 hr prior to LPS-challenge measured after 24 hrs by EIA; type: functional, cell-based
Procedure, shortened: (§1)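 Single-concentration PGE₂ assay in LPS-stimulated RAW 264.7 cells: test compounds at 5 µM, reference NS398 at 3 µM. PGE₂ in culture media was quantified by EIA. Values are means ± SD of three independent experiments.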

RAW264.7 [2] = assay: Antiinflammatory activity against mouse RAW264.7 cells assessed as inhibition of LPS-induced PGE2 production administered 1 hr prior to LPS-challenge measured after 24 hrs by EIA; type: functional, cell-based
Procedure, shortened: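 Cells were pretreated for 1 h with compound at 0.1, 1, 10, 100 or 1000 nM, then given LPS (10 ng/mL) for 24 h. PGE₂ in culture media was quantified by EIA kit. Values are means ± SD of three independent experiments; ANOVA with Dunnett's post hoc test.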

RAW264.7 [3] = assay: Antiinflammatory activity against mouse RAW264.7 cells assessed as inhibition of LPS-induced NO production at 5 uM after 24 hrs by Griess assay; type: functional
Procedure, shortened: (§2)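 Single-concentration NO assay: test compounds at 5 µM, reference L-NIL at 20 µM, in LPS-stimulated RAW 264.7 cells. Nitrite in the medium was measured by Griess reaction (A540). Values are means ± SD of three independent experiments.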

RAW264.7 [4] = assay: Antiinflammatory activity against mouse RAW264.7 cells assessed as inhibition of LPS-induced NO production after 24 hrs by Griess assay; type: functional, cell-based; conditions: RAW264.7, 24 h
Procedure, shortened: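 Cells were plated at 4 × 10⁵/well in DMEM with 10% FBS at 37 °C, 5% CO₂. They were incubated 24 h with LPS (1 µg/mL) plus compound at 1.60–100 µM. Medium was mixed 1:1 with Griess reagent (sulfanilamide/naphthylethylenediamine in phosphoric acid) for 10 min at room temperature, then A540 was read against fresh medium blanks.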

RAW264.7 [5] = assay: Cytotoxicity against mouse RAW264.7 cells after 24 hrs by MTT assay; type: cell-based; conditions: RAW264.7, 24 h
Procedure, shortened: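 Cells were seeded at 10⁵/well and exposed to various concentrations of compound for 24 h. Viability was read by colorimetric MTT assay.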

RAW264.7 [6] = assay: Antiinflammatory activity against mouse RAW264.7 cells assessed as inhibition of LPS-induced NO production administered 1 hr prior to LPS-challenge measured after 24 hrs by Griess assay; type: functional, cell-based
Procedure, shortened: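 RAW 264.7 cells were grown in DMEM with 10% FBS, penicillin and streptomycin at 37 °C under 5% CO2, then plated at 4 × 10^5 cells/well. Culture medium was mixed 1:1 with Griess reagent (equal volumes of 1% sulfanilamide in 5% phosphoric acid and 0.1% naphthylethylenediamine·HCl) for 10 min at room temperature, and nitrite was read at 540 nm against fresh-medium blanks.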

RAW264.7 [7] = assay: Antiinflammatory activity against mouse RAW264.7 cells assessed as inhibition of LPS-induced PGE2 production at 5 uM administered 1 hr prior to LPS-challenge measured after 24 hrs by EIA; type: functional; procedure, shortened: as §1
RAW264.7 [8] = assay: Antiinflammatory activity against mouse RAW264.7 cells assessed as inhibition of LPS-induced iNOS protein expression administered 1 hr prior to LPS-challenge measured after 24 hrs by SDS-PAGE analysis; type: functional, cell-based
Procedure, shortened: (§3)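 RAW 264.7 macrophages were pretreated for 1 h with or without 0.01, 0.1, 0.5, 1, 5 or 10 µM compound, then stimulated with LPS (10 ng/mL) for 24 h. Cell lysates were run on SDS–PAGE and transferred to PVDF. Blots were probed with iNOS and COX-2 antibodies, with β-actin as internal control.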

RAW264.7 [9] = assay: Antiinflammatory activity against mouse RAW264.7 cells assessed as inhibition of LPS-induced COX2 protein expression administered 1 hr prior to LPS-challenge measured after 24 hrs by SDS-PAGE analysis; type: functional, cell-based; procedure, shortened: as §3
[10] = biological target: T1, Prostaglandin G/H synthase 2 (Homo sapiens) (UniProt P35354); assay: Inhibition of LPS-induced recombinant COX2 (unknown origin) activity expressed in mouse RAW264.7 cells at 0.1 to 5 uM after 10 mins; type: cell-based
T1 sequence (whole entry): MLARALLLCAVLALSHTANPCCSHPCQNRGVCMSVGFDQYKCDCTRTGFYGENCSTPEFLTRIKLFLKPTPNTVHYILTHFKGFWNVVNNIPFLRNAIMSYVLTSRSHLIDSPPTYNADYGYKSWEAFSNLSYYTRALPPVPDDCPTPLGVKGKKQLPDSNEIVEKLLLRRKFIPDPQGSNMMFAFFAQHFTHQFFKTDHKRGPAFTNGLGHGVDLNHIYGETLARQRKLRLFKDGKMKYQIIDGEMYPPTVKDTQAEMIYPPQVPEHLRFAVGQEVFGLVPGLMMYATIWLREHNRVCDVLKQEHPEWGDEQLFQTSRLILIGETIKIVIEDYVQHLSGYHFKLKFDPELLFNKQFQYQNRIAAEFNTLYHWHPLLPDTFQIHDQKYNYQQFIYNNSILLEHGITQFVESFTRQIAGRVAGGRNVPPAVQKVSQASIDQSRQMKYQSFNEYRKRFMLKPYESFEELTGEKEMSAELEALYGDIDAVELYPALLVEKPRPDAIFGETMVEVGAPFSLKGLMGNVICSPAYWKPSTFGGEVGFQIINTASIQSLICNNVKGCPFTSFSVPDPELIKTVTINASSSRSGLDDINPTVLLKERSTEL

RAW264.7 [11] = assay: Ratio of L-NIL IC50 to compound IC50 for mouse RAW264.7 cells; type: functional
[12] = biological target: T2, Nitric oxide synthase, inducible (Mus musculus) (UniProt P29477); assay: Inhibition of LPS-induced iNOS activity in mouse RAW264.7 cells at 1 to 10 uM after 12 hrs
T2 sequence (whole entry): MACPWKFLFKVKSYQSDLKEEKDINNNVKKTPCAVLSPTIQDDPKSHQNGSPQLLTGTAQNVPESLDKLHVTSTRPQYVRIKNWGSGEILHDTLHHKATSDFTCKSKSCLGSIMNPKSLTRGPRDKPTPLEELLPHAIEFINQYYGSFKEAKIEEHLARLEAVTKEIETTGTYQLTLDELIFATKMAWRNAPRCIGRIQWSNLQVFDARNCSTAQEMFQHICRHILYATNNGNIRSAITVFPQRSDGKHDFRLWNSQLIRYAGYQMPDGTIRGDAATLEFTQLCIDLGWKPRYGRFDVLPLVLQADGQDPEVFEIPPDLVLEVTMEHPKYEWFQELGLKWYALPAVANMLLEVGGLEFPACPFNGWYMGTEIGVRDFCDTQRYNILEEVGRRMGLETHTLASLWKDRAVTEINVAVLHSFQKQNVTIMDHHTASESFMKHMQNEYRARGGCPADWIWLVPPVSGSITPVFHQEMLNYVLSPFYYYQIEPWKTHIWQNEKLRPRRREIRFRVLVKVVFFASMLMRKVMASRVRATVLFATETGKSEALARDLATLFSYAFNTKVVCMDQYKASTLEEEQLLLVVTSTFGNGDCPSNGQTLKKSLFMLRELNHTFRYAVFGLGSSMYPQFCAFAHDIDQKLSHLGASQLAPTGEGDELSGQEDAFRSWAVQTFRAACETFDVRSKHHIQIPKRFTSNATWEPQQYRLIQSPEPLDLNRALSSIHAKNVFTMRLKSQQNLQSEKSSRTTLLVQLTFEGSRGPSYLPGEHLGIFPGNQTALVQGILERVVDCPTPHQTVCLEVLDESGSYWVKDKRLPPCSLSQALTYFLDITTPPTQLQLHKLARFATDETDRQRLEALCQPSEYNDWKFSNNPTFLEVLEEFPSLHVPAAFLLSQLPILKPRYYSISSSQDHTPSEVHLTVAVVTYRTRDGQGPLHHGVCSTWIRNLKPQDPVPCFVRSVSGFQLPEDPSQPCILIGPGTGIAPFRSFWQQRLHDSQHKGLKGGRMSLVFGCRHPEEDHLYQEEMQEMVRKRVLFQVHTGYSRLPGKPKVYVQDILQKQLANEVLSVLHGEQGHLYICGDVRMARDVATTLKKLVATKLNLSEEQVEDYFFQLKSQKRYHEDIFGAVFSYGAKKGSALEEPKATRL

RAW264.7 [13] = assay: Antiinflammatory activity against mouse RAW264.7 cells assessed as inhibition of LPS-induced NO production at 20 uM after 24 hrs by Griess assay; type: functional; conditions: RAW264.7, 24 h; procedure, shortened: as §2
RAW264.7 [14] = assay: Ratio of NS398 IC50 to compound IC50 for mouse RAW264.7 cells; type: functional

CS(=O)(=O)Nc1ccc([N+](=O)[O-])cc1OC1CCCCC1 [NS-398]
inhibition (RAW264.7 [1]): Active
IC50 (RAW264.7 [2]): 7.01 nM

O=c1oc2cc(OS(=O)(=O)c3ccc(C(F)(F)F)cc3)ccc2c2c1CCCCCC2
inhibition (RAW264.7 [3]): Active
IC50 (RAW264.7 [2]): 6.04 nM
IC50 (RAW264.7 [4]): 75.3 µM
IC50 (RAW264.7 [5]): > 100 µM

O=c1oc2cc(OS(=O)(=O)c3ccccc3)ccc2c2c1CCCCCC2
inhibition (RAW264.7 [3]): Active
IC50 (RAW264.7 [5]): > 100 µM

NS(=O)(=O)Oc1ccc2c3c(c(=O)oc2c1)CCCCC3 [IROSUSTAT]
IC50 (RAW264.7 [6]): 85.8 µM
inhibition (RAW264.7 [6]): Dose-dependent effect
IC50 (RAW264.7 [2]): 81 nM
inhibition (RAW264.7 [2]): Dose-dependent effect

O=c1oc2cc(OS(=O)(=O)C3CC3)ccc2c2c1CCCCC2
inhibition (RAW264.7 [7]): Active
inhibition (RAW264.7 [3]): Active
IC50 (RAW264.7 [5]): 20.3 µM

Cc1ccc(S(=O)(=O)Oc2ccc3c4c(c(=O)oc3c2)CCCCC4)cc1
inhibition (RAW264.7 [7]): Active
inhibition (RAW264.7 [3]): Active
IC50 (RAW264.7 [5]): > 100 µM

O=c1oc2cc(OS(=O)(=O)C3CC3)ccc2c2c1CCCCCC2
inhibition (RAW264.7 [7]): Active
inhibition (RAW264.7 [3]): Active
IC50 (RAW264.7 [5]): 10.5 µM

CS(=O)(=O)Oc1ccc2c3c(c(=O)oc2c1)CCCCC3
inhibition (RAW264.7 [7]): Active
inhibition (RAW264.7 [3]): Active
IC50 (RAW264.7 [5]): 90.8 µM

O=c1oc2cc(OS(=O)(=O)c3ccc(C(F)(F)F)cc3)ccc2c2c1CCCCC2
inhibition (RAW264.7 [8]): Active
inhibition (RAW264.7 [9]): Dose-dependent effect
inhibition [10]: Active
Ratio IC50 (RAW264.7 [11]): 5.24
inhibition (INH) (RAW264.7 [7]): 91.48%
inhibition at 5 µM (RAW264.7 [3]; RAW264.7, 24 h): 65.8%
IC50 (RAW264.7 [2]): 6.45 nM
IC50 (RAW264.7 [4]): 3.84 µM
IC50 (RAW264.7 [5]): > 100 µM
inhibition [12]: inactive

CC(=N)NCCCC[C@H](N)C(=O)O [L-NIL]
inhibition at 20 µM (RAW264.7 [13]): 50%
IC50 (RAW264.7 [4]): 20.1 µM

CCCS(=O)(=O)Oc1ccc2c3c(c(=O)oc2c1)CCCCCC3
Ratio IC50 (RAW264.7 [14]): 1.74
inhibition (RAW264.7 [7]): Active
inhibition (RAW264.7 [3]): Active
IC50 (RAW264.7 [2]): 4.02 nM
IC50 (RAW264.7 [4]): 10 µM
IC50 (RAW264.7 [5]): 9.2 µM

CCS(=O)(=O)Oc1ccc2c3c(c(=O)oc2c1)CCCCCC3
inhibition (RAW264.7 [7]): Active
inhibition (RAW264.7 [3]): Active
IC50 (RAW264.7 [5]): 21.5 µM

O=c1oc2cc(OS(=O)(=O)c3ccccc3)ccc2c2c1CCCCC2
inhibition (RAW264.7 [7]): Active
inhibition (RAW264.7 [3]): Active
IC50 (RAW264.7 [5]): > 100 µM

CS(=O)(=O)Oc1ccc2c3c(c(=O)oc2c1)CCCCCC3
inhibition (RAW264.7 [7]): Active
inhibition (RAW264.7 [3]): Active
IC50 (RAW264.7 [5]): 24.5 µM

Cc1ccc(S(=O)(=O)Oc2ccc3c4c(c(=O)oc3c2)CCCCCC4)cc1
inhibition (RAW264.7 [7]): Active
inhibition (RAW264.7 [3]): Active
IC50 (RAW264.7 [2]): 6.75 nM
IC50 (RAW264.7 [4]): 40.7 µM
IC50 (RAW264.7 [5]): > 100 µM

CCCS(=O)(=O)Oc1ccc2c3c(c(=O)oc2c1)CCCCC3
inhibition (RAW264.7 [7]): Active
inhibition (RAW264.7 [3]): Active
IC50 (RAW264.7 [5]): 23.9 µM

CCS(=O)(=O)Oc1ccc2c3c(c(=O)oc2c1)CCCCC3
inhibition (RAW264.7 [7]): Active
inhibition (RAW264.7 [3]): Active
IC50 (RAW264.7 [5]): 23.4 µM
